The RNAGym collection of RNA variant scans (doi:10.1002/anie.201605470)

B1: Osa-1-4 twister ribozyme (parent)
chain: CCGCCUAACACUGCCAAUGCCGGUCCCAAGCCCGGAUAAAAGUGGAGGGGGCGG

Variants of: B1
Assay: self-cleavage, relative activity (ratio to wild type); higher = more cleavage; co-transcriptional
Outline: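 A DNA template was synthesised for a 54-nucleotide twister ribozyme from Oryza sativa, with 97 % wild-type base and 1 % of each other base at each of the 48 positions downstream of the cleavage site. The ribozyme cleaved itself co-transcriptionally during 2 h of in vitro transcription at 37 °C. Reverse transcription with a template-switching oligonucleotide, PCR amplification and deep sequencing followed, and cleavage status came from reads with or without upstream sequence. Relative activity is the fraction cleaved normalised to wild type.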

Q: For CCGCCUCACACUGCCAAUGCCGGUCCAAAGCCCGGAUAAAAGUGGAGGGGGCGG [A7C C27A], which self-cleavage is on record?
A: 0.06

Q: With CCGCCUCACACUGCCAAUGCCGGUCCGAAGCCCGGAUAAAAGUGGAGGGGGCGG [A7C C27G] as the variant, how does the self-cleavage read?
A: 0.02

Q: Which self-cleavage does the source give for CCGCCUCACACUGCCAAUGCCGGUCCUAAGCCCGGAUAAAAGUGGAGGGGGCGG [A7C C27U] here?
A: 0.03

Q: Which self-cleavage does the source give for CCGCCUCACACUGCCAAUGACGGUCCCAAGCCCGGAUAAAAGUGGAGGGGGCGG [A7C C20A] here?
A: 0.06

Q: For CCGCCUCACACUGCCAAUGUCGGUCCCAAGCCCGGAUAAAAGUGGAGGGGGCGG [A7C C20U], which self-cleavage is on record?
A: 0.06

Q: Which self-cleavage does the source give for CCGCCUCACACUGCCAAUGGCGGUCCCAAGCCCGGAUAAAAGUGGAGGGGGCGG [A7C C20G] here?
A: 0.01

Q: For CCGCCUCACACUGACAAUGCCGGUCCCAAGCCCGGAUAAAAGUGGAGGGGGCGG [A7C C14A], which self-cleavage is on record?
A: 0.04

Q: Which self-cleavage does the source give for CCGCCUCACACUGUCAAUGCCGGUCCCAAGCCCGGAUAAAAGUGGAGGGGGCGG [A7C C14U] here?
A: 0.04

Q: Which self-cleavage does the source give for CCGCCUCACACUGGCAAUGCCGGUCCCAAGCCCGGAUAAAAGUGGAGGGGGCGG [A7C C14G] here?
A: 0.03

Q: For CCGCCUCACAGUGCCAAUGCCGGUCCCAAGCCCGGAUAAAAGUGGAGGGGGCGG [A7C C11G], which self-cleavage is on record?
A: 0.04

Q: For CCGCCUCACAAUGCCAAUGCCGGUCCCAAGCCCGGAUAAAAGUGGAGGGGGCGG [A7C C11A], which self-cleavage is on record?
A: 0.06

Q: With CCGCCUCACAUUGCCAAUGCCGGUCCCAAGCCCGGAUAAAAGUGGAGGGGGCGG [A7C C11U] as the variant, how does the self-cleavage read?
A: 0.05

Q: For CCGCCUCACACUGCCAAUGCUGGUCCCAAGCCCGGAUAAAAGUGGAGGGGGCGG [A7C C21U], which self-cleavage is on record?
A: 0.04

Q: Which self-cleavage does the source give for CCGCCUCACACUGCCAAUGCGGGUCCCAAGCCCGGAUAAAAGUGGAGGGGGCGG [A7C C21G] here?
A: 0.01

Q: For CCGCCUCACACUGCCAAUGCAGGUCCCAAGCCCGGAUAAAAGUGGAGGGGGCGG [A7C C21A], which self-cleavage is on record?
A: 0.06

Q: With CCGCCUCACACUGCCAAUGCCGGUCCCAAGCUCGGAUAAAAGUGGAGGGGGCGG [A7C C32U] as the variant, how does the self-cleavage read?
A: 0.02

Q: With CCGCCUCACACUGCCAAUGCCGGUCCCAAGCACGGAUAAAAGUGGAGGGGGCGG [A7C C32A] as the variant, how does the self-cleavage read?
A: 0.04

Q: With CCGCCUCACACUGCCAAUGCCGGUCCCAAGCGCGGAUAAAAGUGGAGGGGGCGG [A7C C32G] as the variant, how does the self-cleavage read?
A: 0.02

Q: Which self-cleavage does the source give for CCGCCUCACACUGCCAAUGCCGGUCCCAAGCCCGGAUAAAAGUGGAGGGGGGGG [A7C C52G] here?
A: 0.07

Q: For CCGCCUCACACUGCCAAUGCCGGUCCCAAGCCCGGAUAAAAGUGGAGGGGGUGG [A7C C52U], which self-cleavage is on record?
A: 0.06

Q: With CCGCCUCACACUGCCAAUGCCGGUCCCAAGCCCGGAUAAAAGUGGAGGGGGAGG [A7C C52A] as the variant, how does the self-cleavage read?
A: 0.06

Q: With CCGCCUCACACUUCCAAUGCCGGUCCCAAGCCCGGAUAAAAGUGGAGGGGGCGG [A7C G13U] as the variant, how does the self-cleavage read?
A: 0.01

Q: For CCGCCUCACACUCCCAAUGCCGGUCCCAAGCCCGGAUAAAAGUGGAGGGGGCGG [A7C G13C], which self-cleavage is on record?
A: 0.02

Q: With CCGCCUCACACUACCAAUGCCGGUCCCAAGCCCGGAUAAAAGUGGAGGGGGCGG [A7C G13A] as the variant, how does the self-cleavage read?
A: 0.02

Q: For CCGCCUCACACUGCCAAUGCCGGUCCCAAGCCGGGAUAAAAGUGGAGGGGGCGG [A7C C33G], which self-cleavage is on record?
A: 0.02

Q: Which self-cleavage does the source give for CCGCCUCACACUGCCAAUGCCGGUCCCAAGCCUGGAUAAAAGUGGAGGGGGCGG [A7C C33U] here?
A: 0.04

Q: Which self-cleavage does the source give for CCGCCUCACACUGCCAAUGCCGGUCCCAAGCCAGGAUAAAAGUGGAGGGGGCGG [A7C C33A] here?
A: 0.05

Q: For CCGCCUCACACUGCCAAUGCCGGUCCCAAGGCCGGAUAAAAGUGGAGGGGGCGG [A7C C31G], which self-cleavage is on record?
A: 0.02

Q: With CCGCCUCACACUGCCAAUGCCGGUCCCAAGUCCGGAUAAAAGUGGAGGGGGCGG [A7C C31U] as the variant, how does the self-cleavage read?
A: 0.05

Q: Which self-cleavage does the source give for CCGCCUCACACUGCCAAUGCCGGUCCCAAGACCGGAUAAAAGUGGAGGGGGCGG [A7C C31A] here?
A: 0.01

Q: For CCGCCUCACACUGCUAAUGCCGGUCCCAAGCCCGGAUAAAAGUGGAGGGGGCGG [A7C C15U], which self-cleavage is on record?
A: 0.04

Q: Which self-cleavage does the source give for CCGCCUCACACUGCGAAUGCCGGUCCCAAGCCCGGAUAAAAGUGGAGGGGGCGG [A7C C15G] here?
A: 0.07

Q: With CCGCCUCACACUGCAAAUGCCGGUCCCAAGCCCGGAUAAAAGUGGAGGGGGCGG [A7C C15A] as the variant, how does the self-cleavage read?
A: 0.04

Q: With CCGCCUCACACUGCCAAUGCCGGUUCCAAGCCCGGAUAAAAGUGGAGGGGGCGG [A7C C25U] as the variant, how does the self-cleavage read?
A: 0.04

Q: Which self-cleavage does the source give for CCGCCUCACACUGCCAAUGCCGGUACCAAGCCCGGAUAAAAGUGGAGGGGGCGG [A7C C25A] here?
A: 0.05

Q: For CCGCCUCACACUGCCAAUGCCGGUGCCAAGCCCGGAUAAAAGUGGAGGGGGCGG [A7C C25G], which self-cleavage is on record?
A: 0.02

Q: With CCGCCUCAUACUGCCAAUGCCGGUCCCAAGCCCGGAUAAAAGUGGAGGGGGCGG [A7C C9U] as the variant, how does the self-cleavage read?
A: 0.02

Q: With CCGCCUCAAACUGCCAAUGCCGGUCCCAAGCCCGGAUAAAAGUGGAGGGGGCGG [A7C C9A] as the variant, how does the self-cleavage read?
A: 0.09

Q: With CCGCCUCAGACUGCCAAUGCCGGUCCCAAGCCCGGAUAAAAGUGGAGGGGGCGG [A7C C9G] as the variant, how does the self-cleavage read?
A: 0.04

Q: For CCGCCUCACACUGCCAAUGCCGGUCCCAAGCCCGGAUAAAAGUGGAGGGGGCGG [A7C], which self-cleavage is on record?
A: 0.04

Q: Which self-cleavage does the source give for CCGCCUCACACUGCCAAUGCCGGUCGCAAGCCCGGAUAAAAGUGGAGGGGGCGG [A7C C26G] here?
A: 0.02

Q: Which self-cleavage does the source give for CCGCCUCACACUGCCAAUGCCGGUCUCAAGCCCGGAUAAAAGUGGAGGGGGCGG [A7C C26U] here?
A: 0.05

Q: Which self-cleavage does the source give for CCGCCUCACACUGCCAAUGCCGGUCACAAGCCCGGAUAAAAGUGGAGGGGGCGG [A7C C26A] here?
A: 0.03

Q: For CCGCCUCACACUGCCAAUCCCGGUCCCAAGCCCGGAUAAAAGUGGAGGGGGCGG [A7C G19C], which self-cleavage is on record?
A: 0.02

Q: Which self-cleavage does the source give for CCGCCUCACACUGCCAAUACCGGUCCCAAGCCCGGAUAAAAGUGGAGGGGGCGG [A7C G19A] here?
A: 0.05

Q: With CCGCCUCACACUGCCAAUUCCGGUCCCAAGCCCGGAUAAAAGUGGAGGGGGCGG [A7C G19U] as the variant, how does the self-cleavage read?
A: 0.03

Q: With CCGCCUCGCACUGCCAAUGCCGGUCCCAAGCCCGGAUAAAAGUGGAGGGGGCGG [A7C A8G] as the variant, how does the self-cleavage read?
A: 0.05

Q: Which self-cleavage does the source give for CCGCCUCCCACUGCCAAUGCCGGUCCCAAGCCCGGAUAAAAGUGGAGGGGGCGG [A7C A8C] here?
A: 0.07

Q: For CCGCCUCUCACUGCCAAUGCCGGUCCCAAGCCCGGAUAAAAGUGGAGGGGGCGG [A7C A8U], which self-cleavage is on record?
A: 0.06
